Test results published in PMC9037101 (RSC Advances, 2021).

How the values were obtained:
[1] = Stability of the analytes in rat plasma QC samples; assay type: in vitro ADME; details: for Free-thaw stability: Measured concentration / Free-thaw stability: Accuracy: 3 free thaw cycles; for Free-thaw stability: Accuracy / Long-tern stability: Accuracy: relative error; for Long-tern stability: Accuracy / Long-tern stability: Measured concentration: −20 °C for 21 d; for Short-tern stability: Measured concentration: room temperature for 8 h
Summary of the method: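 Rat (SD male) plasma QC samples at low, medium and high levels, six replicates each. Storage conditions: 4 h at room temperature after preparation, 8 h at room temperature (short-term), 21 days at −20 °C (long-term), and three freeze (−20 °C)/thaw (room temperature) cycles over three consecutive days. Samples were methanol-precipitated with internal standard and measured by HPLC-MS/MS. Stability was reported as relative error.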

[2] = assay type: in vivo, Sprague-Dawley (SD) rats; details: for AUC(0-inf) / AUC(0-t) / Cmax / Tmax / half-life: male, Sprague-Dawley, plasma, po, 15 mL kg^−1; for AUC(0-inf) / AUC(0-t) / Cmax / Tmax / half-life / absorption into blood (in words): rat; for absorption into blood (in words): oral administration of extract
[3] = double-peak phenomenon, rat plasma, oral extract

Row | Free-thaw stability: Measured concentration ([1]; high QC spiked concentration) [ng/mL] | Free-thaw stability: Measured concentration ([1]; low QC spiked concentration) [ng/mL] | Free-thaw stability: Measured concentration ([1]; medium QC spiked concentration) [ng/mL] | Free-thaw stability: Accuracy ([1]; high QC spiked concentration) [%] | Free-thaw stability: Accuracy ([1]; low QC spiked concentration) [%] | Free-thaw stability: Accuracy ([1]; medium QC spiked concentration) [%] | Long-tern stability: Accuracy ([1]; high QC spiked concentration) [%] | Long-tern stability: Accuracy ([1]; low QC spiked concentration) [%] | Long-tern stability: Accuracy ([1]; medium QC spiked concentration) [%] | Short-tern stability: Measured concentration ([1]; high QC spiked concentration) [ng/mL] | Short-tern stability: Measured concentration ([1]; low QC spiked concentration) [ng/mL] | Short-tern stability: Measured concentration ([1]; medium QC spiked concentration) [ng/mL] | Long-tern stability: Measured concentration ([1]; high QC spiked concentration) [ng/mL] | Long-tern stability: Measured concentration ([1]; low QC spiked concentration) [ng/mL] | Long-tern stability: Measured concentration ([1]; medium QC spiked concentration) [ng/mL] | AUC(0-inf) [2] [ng·h/mL] | Cmax [2] [ng/mL] | Tmax [2] [min] | half-life [2] [min] | absorption into blood (in words) [2] | SMILES | other results
1 | 494.36 ± 4.99 | 7.34 ± 0.32 | 124.68 ± 6.33 | 5.51 | 3.67 | 6.63 | 3.51 | 7.06 | 6.48 | 490.89 ± 7.31 | 7.17 ± 1.91 | 123.78 ± 2.47 | 484.98 ± 5.09 | 7.58 ± 0.51 | 124.51 ± 4.02 |  | 146 ± 14.9 | 180 | 298.5 ± 0.16 | absorbed very slowly | O=c1cc(-c2ccc(O)cc2)oc2cc(O)cc(O)c12 [Apigenin, apigenin] | time of first peak of the plasma concentration–time curve [2, 3]: 5 min; time of second peak of the plasma concentration–time curve [2, 3]: 180 min
2 | 67.46 ± 2.42 | 2.78 ± 0.89 | 17.48 ± 1.19 | 4.62 | 5.30 | 6.72 | 6.02 | 3.03 | 5.43 | 66.98 ± 7.47 | 2.80 ± 1.62 | 17.12 ± 1.22 | 68.36 ± 3.68 | 2.72 ± 0.32 | 17.27 ± 2.69 | 18.2 | 20.1 ± 24.9 | 5 | 46.03 ± 0.09 | rapidly absorbed | O=c1c(O)c(-c2ccc(O)c(O)c2)oc2cc(O)cc(O)c12 [Quercetin, quercetin] | AUC(0-t) [2]: 9.31 ng·h/mL
3 | 258.35 ± 4.86 | 6.60 ± 0.18 | 66.03 ± 2.64 | 4.35 | 4.43 | 6.21 | 5.43 | 6.01 | 8.32 | 260.55 ± 0.49 | 6.76 ± 0.18 | 64.88 ± 0.92 | 261.02 ± 4.65 | 6.7 ± 0.76 | 67.34 ± 3.63 | 35.4 | 77.4 ± 25.7 | 5 | 36.08 ± 0.24 |  | O=c1cc(-c2ccc(O)c(O)c2)oc2cc(O)cc(O)c12 [Luteolin, luteolin] | 

Further lines, the compound ahead of its results:

Row | SMILES | Free-thaw stability: Measured concentration ([1]; high QC spiked concentration) [ng/mL] | Free-thaw stability: Measured concentration ([1]; low QC spiked concentration) [ng/mL] | Free-thaw stability: Measured concentration ([1]; medium QC spiked concentration) [ng/mL] | Free-thaw stability: Accuracy ([1]; high QC spiked concentration) [%] | Free-thaw stability: Accuracy ([1]; low QC spiked concentration) [%] | Free-thaw stability: Accuracy ([1]; medium QC spiked concentration) [%] | Long-tern stability: Accuracy ([1]; high QC spiked concentration) [%] | Long-tern stability: Accuracy ([1]; low QC spiked concentration) [%] | Long-tern stability: Accuracy ([1]; medium QC spiked concentration) [%] | Short-tern stability: Measured concentration ([1]; high QC spiked concentration) [ng/mL] | Short-tern stability: Measured concentration ([1]; low QC spiked concentration) [ng/mL] | Short-tern stability: Measured concentration ([1]; medium QC spiked concentration) [ng/mL] | Long-tern stability: Measured concentration ([1]; high QC spiked concentration) [ng/mL] | Long-tern stability: Measured concentration ([1]; low QC spiked concentration) [ng/mL] | Long-tern stability: Measured concentration ([1]; medium QC spiked concentration) [ng/mL] | AUC(0-inf) [2] [ng·h/mL] | Cmax [2] [ng/mL] | Tmax [2] [min] | half-life [2] [min] | absorption into blood (in words) [2] | other results
4 | COc1ccc(-c2cc(=O)c3c(O)cc(O)cc3o2)cc1 [Acacetin, acacetin] | 108.48 ± 6.51 | 4.81 ± 0.22 | 26.99 ± 4.36 | 6.21 | 4.11 | 3.13 | 3.46 | 4.11 | 1.38 | 107.02 ± 3.38 | 4.69 ± 0.36 | 27.31 ± 5.34 | 105.68 ± 9.65 | 4.81 ± 0.27 | 26.53 ± 3.21 | 17.7 | 31.9 ± 17.6 | 10 | 96.87 ± 0.12 | rapidly absorbed | AUC(0-t) [2]: 15.3 ng·h/mL
5 | C[C@@H]1O[C@@H](O[C@@H]2[C@@H](O)[C@H](OCCc3ccc(O)c(O)c3)O[C@H](CO)[C@H]2OC(=O)/C=C/c2ccc(O)c(O)c2)[C@H](O)[C@H](O)[C@H]1O [Acteoside, acteoside] | 2132.91 ± 11.91 | 2.1 ± 0.14 | 544.87 ± 4.54 | 5.21 | 3.45 | 4.92 | 6.94 | 1.97 | 4.16 | 2150.14 ± 11.92 | 2.11 ± 0.13 | 548.82 ± 2.92 | 2167.98 ± 18.52 | 2.07 ± 0.12 | 540.92 ± 9.44 |  | 650 ± 16.4 | 10 | 46.8 ± 0.35 | rapidly absorbed | 
6 | C[C@@H]1O[C@@H](OC[C@H]2O[C@@H](Oc3c(-c4ccc(O)c(O)c4)oc4cc(O)cc(O)c4c3=O)[C@H](O)[C@@H](O)[C@@H]2O)[C@H](O)[C@H](O)[C@H]1O [Rutin] | 437.7 ± 10.02 | 6.2 ± 1.88 | 110.30 ± 8.24 | 4.58 | 2.48 | 7.54 | 2.55 | 4.30 | 4.68 | 426.82 ± 18.15 | 6.36 ± 6.81 | 108.48 ± 7.41 | 429.20 ± 19.79 | 6.31 ± 5.88 | 107.37 ± 9.98 |  | 131 ± 18.3 | 5 |  | rapidly absorbed | AUC(0-t) [2]: 50.7 ng·h/mL; AUC0–∞ (mean ± SD) ([2]; rat plasma, single oral administration of extract 15 mL kg^−1, n = 6): 3039.62 ± 54.07 ng/L/h
